ChEMBL document CHEMBL1137674, “Synthesis and antibacterial evaluation of novel 4-alkyl substituted phenyl beta-aldehyde ketone derivatives” (2009)
Converted amounts (≈) assume the structure as drawn.

Assays:
Assay type in all cases: functional
Escherichia coli = assay: Antimicrobial activity against Escherichia coli ATCC 25922 after 16 to 18 hrs by agar dilution method
In short: (§1)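 Agar dilution following NCCLS/CLSI, with twofold serial dilutions of the compounds and reference drugs in Mueller-Hinton agar. Inocula were overnight cultures (16-18 h, 37 °C) adjusted to 0.5 McFarland. Compounds were dissolved in DMSO, which served as the control. MIC was taken as the lowest concentration preventing viable growth after 16-18 h incubation.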

Staphylococcus aureus [1] = assay: Antimicrobial activity against Staphylococcus aureus ATCC 25923 after 16 to 18 hrs by agar dilution method; in short: as §1
Pseudomonas aeruginosa = assay: Antimicrobial activity against Pseudomonas aeruginosa ATCC 27853 after 16 to 18 hrs by agar dilution method; in short: as §1
Staphylococcus aureus [2] = assay: Antimicrobial activity against methicillin-resistant Staphylococcus aureus isolate 1 after 16 to 18 hrs by agar dilution method
In short: (§2)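 Agar dilution MIC on Mueller-Hinton agar with the test agents mixed into the medium. MIC was read as the lowest concentration preventing viable growth after 16–18 h incubation.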

Staphylococcus aureus [3] = assay: Antimicrobial activity against methicillin-resistant Staphylococcus aureus isolate 3 after 16 to 18 hrs by agar dilution method; in short: as §2
Staphylococcus aureus [4] = assay: Antimicrobial activity against methicillin-resistant Staphylococcus aureus isolate 5 after 16 to 18 hrs by agar dilution method; in short: as §2
Staphylococcus aureus [5] = assay: Antimicrobial activity against methicillin-resistant Staphylococcus aureus isolate 2 after 16 to 18 hrs by agar dilution method; in short: as §2
Staphylococcus aureus [6] = assay: Antimicrobial activity against methicillin-resistant Staphylococcus aureus isolate 4 after 16 to 18 hrs by agar dilution method; in short: as §2
Staphylococcus aureus [7] = assay: Antimicrobial activity against Staphylococcus aureus isolate 10 after 16 to 18 hrs by agar dilution method
Staphylococcus aureus [8] = assay: Antimicrobial activity against Staphylococcus aureus isolate 7 after 16 to 18 hrs by agar dilution method; in short: as §2
Staphylococcus aureus [9] = assay: Antimicrobial activity against Staphylococcus aureus isolate 2 after 16 to 18 hrs by agar dilution method; in short: as §2
Staphylococcus aureus [10] = assay: Antimicrobial activity against Staphylococcus aureus isolate 5 after 16 to 18 hrs by agar dilution method
Staphylococcus aureus [11] = assay: Antimicrobial activity against Staphylococcus aureus isolate 4 after 16 to 18 hrs by agar dilution method
Staphylococcus aureus [12] = assay: Antimicrobial activity against Staphylococcus aureus isolate 1 after 16 to 18 hrs by agar dilution method
Staphylococcus aureus [13] = assay: Antimicrobial activity against Staphylococcus aureus isolate 8 after 16 to 18 hrs by agar dilution method; in short: as §2
Staphylococcus aureus [14] = assay: Antimicrobial activity against Staphylococcus aureus isolate 3 after 16 to 18 hrs by agar dilution method
Staphylococcus aureus [15] = assay: Antimicrobial activity against Staphylococcus aureus isolate 9 after 16 to 18 hrs by agar dilution method
Staphylococcus aureus [16] = assay: Antimicrobial activity against Staphylococcus aureus isolate 6 after 16 to 18 hrs by agar dilution method

Structure (SMILES)	MIC (Escherichia coli) [µg/mL]	MIC (Staphylococcus aureus [1]) [µg/mL]	MIC (Pseudomonas aeruginosa) [µg/mL]	also measured
CO/N=C/CC(=O)c1ccc(C)cc1	64 (≈ 335 µM)	4 (≈ 20.9 µM)	64 (≈ 335 µM)	MIC (Staphylococcus aureus [2]): 8 µg/mL (≈ 41.8 µM); MIC (Staphylococcus aureus [3]): 8 µg/mL (≈ 41.8 µM); MIC (Staphylococcus aureus [4]): 8 µg/mL (≈ 41.8 µM); MIC (Staphylococcus aureus [5]): 8 µg/mL (≈ 41.8 µM); MIC (Staphylococcus aureus [6]): 8 µg/mL (≈ 41.8 µM)
Cc1ccc(C(=O)CC=O)cc1	> 64	> 64	> 64	
Cc1ccc(C(=O)C/C=N/NC(N)=S)cc1	> 64	> 64	> 64	
CCc1ccc(/C(C/C=N/OC)=N\OC)cc1	> 64	32 (≈ 137 µM)	> 64	
CCCCCc1ccc(C(=O)C/C=N/OCC)cc1	> 64	4 (≈ 15.3 µM)	> 64	
O=CCC(=O)c1ccccc1	> 64	> 64	> 64	
Cc1ccc(C(=O)C/C=N/NC(N)=O)cc1	> 64	> 64	> 64	
CCO/N=C(/C/C=N/OCC)c1ccc(CC)cc1	> 64	32 (≈ 122 µM)	> 64	
CO/N=C/CC(=O)c1ccc(C(C)C)cc1	> 64	2 (≈ 9.12 µM)	> 64	MIC (Staphylococcus aureus [2]): 8 µg/mL (≈ 36.5 µM); MIC (Staphylococcus aureus [3]): 8 µg/mL (≈ 36.5 µM); MIC (Staphylococcus aureus [4]): 4 µg/mL (≈ 18.2 µM); MIC (Staphylococcus aureus [5]): 8 µg/mL (≈ 36.5 µM); MIC (Staphylococcus aureus [6]): 8 µg/mL (≈ 36.5 µM)
CCO/N=C/CC(=O)c1ccc(C(C)C)cc1	> 64	1 (≈ 4.29 µM)	> 64	MIC (Staphylococcus aureus [7]): 4 µg/mL (≈ 17.1 µM); MIC (Staphylococcus aureus [2]): 16 µg/mL (≈ 68.6 µM); MIC (Staphylococcus aureus [8]): 8 µg/mL (≈ 34.3 µM); MIC (Staphylococcus aureus [9]): 16 µg/mL (≈ 68.6 µM); MIC (Staphylococcus aureus [10]): 1 µg/mL (≈ 4.29 µM); MIC (Staphylococcus aureus [3]): 8 µg/mL (≈ 34.3 µM); MIC (Staphylococcus aureus [11]): 2 µg/mL (≈ 8.57 µM); MIC (Staphylococcus aureus [4]): 8 µg/mL (≈ 34.3 µM); MIC (Staphylococcus aureus [12]): 4 µg/mL (≈ 17.1 µM); MIC (Staphylococcus aureus [13]): 8 µg/mL (≈ 34.3 µM); MIC (Staphylococcus aureus [14]): 4 µg/mL (≈ 17.1 µM); MIC (Staphylococcus aureus [5]): 8 µg/mL (≈ 34.3 µM); MIC (Staphylococcus aureus [15]): 4 µg/mL (≈ 17.1 µM); MIC (Staphylococcus aureus [16]): 4 µg/mL (≈ 17.1 µM); MIC (Staphylococcus aureus [6]): 16 µg/mL (≈ 68.6 µM)
CO/N=C(/C/C=N/OC)c1ccc(C(C)C)cc1	> 64	32 (≈ 129 µM)	> 64	
CCO/N=C(/C/C=N/OCC)c1ccc(C(C)C)cc1	> 64	32 (≈ 116 µM)	> 64	
CCCCCc1ccc(/C(C/C=N/OCC)=N\OCC)cc1	> 64	64 (≈ 210 µM)	> 64	
NC(=S)N/N=C/CC(=O)c1ccccc1	> 64	> 64	> 64	
O=C(C/C=N/O)c1ccccc1	> 64	64 (≈ 392 µM)	> 64	
CCCCCc1ccc(/C(C/C=N/OC)=N\OC)cc1	> 64	64 (≈ 232 µM)	> 64	
CC[C@H]1OC(=O)[C@H](C)[C@@H](O[C@H]2C[C@@](C)(OC)[C@@H](O)[C@H](C)O2)[C@H](C)[C@@H](O[C@@H]2O[C@H](C)C[C@H](N(C)C)[C@H]2O)[C@](C)(OC)C[C@@H](C)C(=O)[C@H](C)[C@@H](O)[C@]1(C)O [CLARITHROMYCIN]	32 (≈ 42.8 µM)	0.12 (≈ 0.16 µM)	> 64	
CCCCCCCCCC(=O)CC=O [HOUTTUYNIN]		32 (≈ 161 µM)		MIC (Staphylococcus aureus [2]): 16 µg/mL (≈ 80.7 µM); MIC (Staphylococcus aureus [3]): 16 µg/mL (≈ 80.7 µM); MIC (Staphylococcus aureus [4]): 16 µg/mL (≈ 80.7 µM); MIC (Staphylococcus aureus [5]): 16 µg/mL (≈ 80.7 µM); MIC (Staphylococcus aureus [6]): 16 µg/mL (≈ 80.7 µM)
C[C@H]1COc2c(N3CCN(C)CC3)c(F)cc3c(=O)c(C(=O)O)cn1c23.C[C@H]1COc2c(N3CCN(C)CC3)c(F)cc3c(=O)c(C(=O)O)cn1c23.O [LEVOFLOXACIN]	0.025	0.25	0.5	MIC (Staphylococcus aureus [7]): 0.5 µg/mL; MIC (Staphylococcus aureus [2]): 8 µg/mL; MIC (Staphylococcus aureus [8]): 0.25 µg/mL; MIC (Staphylococcus aureus [9]): 0.5 µg/mL; MIC (Staphylococcus aureus [10]): 0.125 µg/mL; MIC (Staphylococcus aureus [3]): 16 µg/mL; MIC (Staphylococcus aureus [11]): 0.25 µg/mL; MIC (Staphylococcus aureus [4]): 16 µg/mL; MIC (Staphylococcus aureus [12]): 0.25 µg/mL; MIC (Staphylococcus aureus [13]): 0.25 µg/mL; MIC (Staphylococcus aureus [14]): 0.25 µg/mL; MIC (Staphylococcus aureus [5]): 8 µg/mL; MIC (Staphylococcus aureus [15]): 0.25 µg/mL; MIC (Staphylococcus aureus [16]): 0.5 µg/mL; MIC (Staphylococcus aureus [6]): 16 µg/mL
CCCCCCCCCC(=O)CC(O)S(=O)(=O)[O-].[Na+] (configuration not stated) [SODIUM HOUTTUYFONATE]				MIC (Staphylococcus aureus [7]): 32 µg/mL; MIC (Staphylococcus aureus [8]): 64 µg/mL; MIC (Staphylococcus aureus [9]): 64 µg/mL; MIC (Staphylococcus aureus [10]): 32 µg/mL; MIC (Staphylococcus aureus [11]): 64 µg/mL; MIC (Staphylococcus aureus [12]): 64 µg/mL; MIC (Staphylococcus aureus [13]): 64 µg/mL; MIC (Staphylococcus aureus [14]): 64 µg/mL; MIC (Staphylococcus aureus [15]): 64 µg/mL; MIC (Staphylococcus aureus [16]): 64 µg/mL

The next lines start with results.

MIC (Escherichia coli) [µg/mL]	MIC (Staphylococcus aureus [1]) [µg/mL]	MIC (Pseudomonas aeruginosa) [µg/mL]	Structure (SMILES)	also measured
> 64	> 64	> 64	CCCCCc1ccc(C(=O)CC(O)S(=O)(=O)[O-])cc1.[Na+] (configuration not stated)	
> 64	4 (≈ 19.5 µM)	> 64	CCc1ccc(C(=O)C/C=N/OC)cc1	
> 64	64 (≈ 361 µM)	> 64	Cc1ccc(C(=O)C/C=N/O)cc1	
> 64	64 (≈ 361 µM)	> 64	CO/N=C/CC(=O)c1ccccc1	
64 (≈ 259 µM)	4 (≈ 16.2 µM)	64 (≈ 259 µM)	CCCCCc1ccc(C(=O)C/C=N/OC)cc1	
> 64	4 (≈ 18.2 µM)	> 64	CCO/N=C/CC(=O)c1ccc(CC)cc1	
> 64	> 64	> 64	CC(C)c1ccc(C(=O)CC(O)S(=O)(=O)[O-])cc1.[Na+] (configuration not stated)	
> 64	> 64	> 64	NC(=O)N/N=C/CC(=O)c1ccccc1	
64 (≈ 312 µM)	4 (≈ 19.5 µM)	64 (≈ 312 µM)	CCO/N=C/CC(=O)c1ccc(C)cc1	
